The values below come from ChEMBL document CHEMBL1153392, “Identification of a metabolically stable triazolopyrimidine-based dihydroorotate dehydrogenase inhibitor with antimalarial activity in mice” (J Med Chem, 2009).

Data set [1] relates to Plasmodium berghei. Nature of the data set: Inhibition of Plasmodium berghei ANKA DHODH. In short, it runs like this:
(§1)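 Truncated soluble enzyme expressed in E. coli and purified. DCIP (0.12 mM) reduction followed at 600 nm with 5-10 nM enzyme, 0.2 mM L-dihydroorotate and 0.02 mM CoQD in 100 mM HEPES pH 8.0, 150 mM NaCl, 10% glycerol, 0.1% Triton, 20 °C. Triplicate points per concentration; IC50 fitted.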

For data set [2], the target named is T1, Dihydroorotate dehydrogenase (Plasmodium falciparum, UniProt Q54A96).
T1 sequence (Q54A96 whole entry): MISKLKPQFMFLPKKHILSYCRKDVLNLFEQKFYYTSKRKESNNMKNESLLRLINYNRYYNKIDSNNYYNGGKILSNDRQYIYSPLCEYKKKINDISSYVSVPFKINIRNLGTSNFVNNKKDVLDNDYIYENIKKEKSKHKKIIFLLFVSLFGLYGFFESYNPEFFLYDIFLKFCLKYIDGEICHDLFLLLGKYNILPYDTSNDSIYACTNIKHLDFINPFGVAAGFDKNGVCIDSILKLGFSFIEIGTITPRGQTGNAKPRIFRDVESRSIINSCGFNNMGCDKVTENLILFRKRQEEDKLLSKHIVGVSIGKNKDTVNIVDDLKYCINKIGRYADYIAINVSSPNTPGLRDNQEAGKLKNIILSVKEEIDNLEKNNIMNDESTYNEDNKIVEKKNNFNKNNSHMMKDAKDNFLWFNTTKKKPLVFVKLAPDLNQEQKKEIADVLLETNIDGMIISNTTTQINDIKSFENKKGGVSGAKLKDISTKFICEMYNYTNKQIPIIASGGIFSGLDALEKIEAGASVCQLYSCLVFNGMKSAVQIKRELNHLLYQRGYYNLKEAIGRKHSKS
Nature of the data set: Inhibition of Plasmodium falciparum DHODH. In short, it runs like this:
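Truncated soluble recombinant enzyme expressed in E. coli. Triplicate points per inhibitor concentration; IC50 from fit to Vi = Vo/(1+[I]/IC50).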

The subject of data set [3] is Plasmodium falciparum. The data set is described as follows: Antiplasmodial activity against Plasmodium falciparum 3D7 by [3H]hypoxanthine uptake. The format is functional, organism-based. In short, it runs like this: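 Proliferation of drug-treated infected erythrocytes measured by [3H]hypoxanthine uptake over a range of inhibitor concentrations, triplicate points per concentration. EC50 derived from a Hill-slope logistic fit.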

In data set [4] the target is Dihydroorotate dehydrogenase (quinone), mitochondrial (Homo sapiens, UniProt Q02127). The data set is described as follows: Inhibition of human DHODH. In short, it runs like this: as §1
Data set [5] deals with Liver microsomes. The following applies: human, 1 µM.
Data set [6] has as its system Liver microsomes. The following applies: human, 1 µM. This is another data set of the same source.

Dihydroorotate dehydrogenase (quinone), mitochondrial, sequence (Q02127 whole entry): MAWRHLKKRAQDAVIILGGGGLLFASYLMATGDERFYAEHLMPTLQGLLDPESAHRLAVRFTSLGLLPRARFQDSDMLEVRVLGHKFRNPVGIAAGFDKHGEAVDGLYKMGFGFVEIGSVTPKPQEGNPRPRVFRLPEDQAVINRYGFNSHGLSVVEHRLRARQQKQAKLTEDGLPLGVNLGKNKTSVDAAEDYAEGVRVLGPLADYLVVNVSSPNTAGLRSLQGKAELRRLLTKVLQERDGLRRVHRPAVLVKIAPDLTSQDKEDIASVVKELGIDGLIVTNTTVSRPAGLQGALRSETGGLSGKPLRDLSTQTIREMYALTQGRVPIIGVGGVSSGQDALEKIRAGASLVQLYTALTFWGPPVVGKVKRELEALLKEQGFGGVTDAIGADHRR

As to `Cc1cc(Nc2cccc(F)c2F)n2ncnc2n1`, the values for the half-inhibitory concentration (IC50) in data set [1] and in data set [2] were greater than 100 µM and 39 µM, respectively.
Regarding `Cc1cc(Nc2cc(F)ccc2F)n2ncnc2n1`, the IC50 in data set [1] was greater than 100 µM; in data set [2], greater than 50 µM. The compound also displayed an EC50 in data set [3] greater than 50 µM.
As for `COc1ccc(Nc2cc(C)nc3ncnn23)cc1`, the values for the half-maximal inhibitory concentration (IC50) in data set [1] and in data set [2] were greater than 50 µM and 4.6 µM, respectively. The compound also showed a 50% effective concentration (EC50) in data set [3] of 14 µM.
Regarding `Cc1cc(Nc2ccc(Cl)c(C(F)(F)F)c2)n2ncnc2n1`, the IC50 was 2.4 µM in data set [1], greater than 100 µM in data set [4] and 0.8 µM in data set [2]. The concentration giving a half-maximal response (EC50) in data set [3] is greater than 5 µM. Moreover, in data set [5], the t1/2 was 2.17 h. In data set [6], the CL is 13 µL/min/mg.
Consider `Cc1cc(Nc2cccc(Cl)c2)n2ncnc2n1`, for which, in data set [2], the half-inhibitory concentration (IC50) was 1.4 µM. The compound further displayed a t1/2 in data set [5] of 0.75 h. This compound gave a CL in data set [6] of 38 µL/min/mg.
For the compound `Cc1cc(Nc2ccc(F)c(F)c2F)n2ncnc2n1`, the half-inhibitory concentration (IC50) in data set [1] was greater than 100 µM; in data set [2], 29 µM. This compound also displayed an EC50 in data set [3] greater than 50 µM.
As to `Cc1cc(Nc2ccc(C(F)(F)F)c(F)c2)n2ncnc2n1`, the half-maximal inhibitory concentration (IC50) in data set [1] was 0.26 µM; in data set [4] it was greater than 100 µM; in data set [2] it was 0.077 µM. Moreover, in data set [3], the EC50 is 1.3 µM. The compound further displayed a t1/2 in data set [5] of 6 h. Besides, in data set [6], the CL is 4.8 µL/min/mg.
Take `Cc1cc(Nc2ccc(Br)c(C(F)(F)F)c2)n2ncnc2n1`: the IC50 was 1.5 µM in data set [1], greater than 100 µM in data set [4] and 0.45 µM in data set [2]. The compound also yielded an EC50 in data set [3] of 2.6 µM. The same compound showed a t1/2 in data set [5] of 2.17 h. This compound also showed a CL in data set [6] of 14 µL/min/mg.
Turning to `Cc1cc(Nc2ccccc2Cl)n2ncnc2n1`, the half-maximal inhibitory concentration (IC50) in data set [1] and in data set [2] was greater than 100 µM throughout. Also, a half-maximal effect in data set [3] (EC50) was put at 30 µM.
Regarding `Cc1cc(Nc2c(F)c(F)c(F)c(F)c2F)n2ncnc2n1`, the 50% inhibitory concentration (IC50) in data set [1] and in data set [2] was greater than 100 µM each time. This compound also yielded a half-maximal effective concentration (EC50) in data set [3] greater than 50 µM.
On to `Cc1cc(Nc2cc(F)c(F)cc2F)n2ncnc2n1`, for which the figures for the concentration for half-maximal inhibition (IC50) in data set [1] and in data set [2] were greater than 100 µM and 17 µM, respectively. This compound also displayed an EC50 in data set [3] greater than 50 µM.
Turning to `Cc1cc(Nc2ccc([N+](=O)[O-])cc2)n2ncnc2n1`, the IC50 in data set [1] turned out to be 3.7 µM; in data set [2] it was 4.3 µM.
Turning to `Cc1cccc(Nc2cc(C)nc3ncnn23)c1`, the concentration for half-maximal inhibition (IC50) in data set [1] is greater than 100 µM; in data set [2], 4.9 µM. In data set [3], this compound yielded a 50% effective concentration (EC50) of 37 µM.
As for `Cc1cc(Nc2ccccc2C#N)n2ncnc2n1`, the IC50 in data set [1] and in data set [2] was greater than 100 µM in each case. Moreover, the EC50 in data set [3] was 25 µM.
As to `Cc1cc(Nc2cccc(F)c2)n2ncnc2n1`, the values for the IC50 in data set [1] and in data set [2] were greater than 100 µM and 9.2 µM, respectively. Also, it took 34 µM to reach a half-maximal effect in data set [3] (EC50). Besides, the t1/2 in data set [5] turned out to be 1.62 h. In data set [6], the CL was found to be 18 µL/min/mg.
For the compound `Cc1cc(Nc2ccc(C)c(C)c2)n2ncnc2n1`, the values for the half-inhibitory concentration (IC50) in data set [1], in data set [4] and in data set [2] were 4 µM, greater than 100 µM and 0.35 µM, respectively. In data set [5], this compound came in with a t1/2 of 0.383 h. In data set [6], this compound showed a CL of 77 µL/min/mg.
Turning to `Cc1ccc(Nc2cc(C)nc3ncnn23)c(F)c1`, the IC50 in data set [1] was greater than 100 µM; in data set [2], 27 µM. The compound further gave an EC50 in data set [3] of 35 µM.
With `Cc1cc(Nc2ccccc2C(F)(F)F)n2ncnc2n1`, the half-inhibitory concentration (IC50) in data set [1] and in data set [2] was greater than 100 µM in each case.
Regarding `Cc1cc(Nc2c(F)cccc2F)n2ncnc2n1`, the 50% inhibitory concentration (IC50) in data set [1] and in data set [2] was greater than 100 µM throughout. In data set [3], this compound returned a half-maximal effective concentration (EC50) greater than 50 µM.
For `Cc1cc(Nc2ccc(C)c(C(F)(F)F)c2)n2ncnc2n1`, the IC50 was 7.3 µM in data set [1], greater than 100 µM in data set [4] and 1.55 µM in data set [2].
On to `Cc1cc(Nc2ccc(F)cc2)n2ncnc2n1`, for which the 50% inhibitory concentration (IC50) was greater than 100 µM in data set [1] and 19 µM in data set [2]. Further, the concentration for a half-maximal effect (EC50) in data set [3] was found to be 50 µM.
Regarding `Cc1cc(Nc2ccc(Cc3ccccc3)cc2)n2ncnc2n1`, the figures for the IC50 in data set [1] and in data set [2] were greater than 100 µM and 2.2 µM, respectively. The EC50 in data set [3] is 5 µM.
`Cc1cc(Nc2c(F)cc(F)cc2F)n2ncnc2n1`: the IC50 in data set [1] and in data set [2] was greater than 100 µM each time.
As to `Cc1cc(Nc2ccccc2F)n2ncnc2n1`, the concentration for half-maximal inhibition (IC50) in data set [1] and in data set [2] was greater than 100 µM throughout. This compound also had an EC50 in data set [3] greater than 50 µM.
For the compound `Cc1ccc(Nc2cc(C)nc3ncnn23)cc1`, the IC50 was found to be 16 µM in data set [1] and 4.2 µM in data set [2]. This compound also displayed an EC50 in data set [3] of 6.4 µM.
As to `Cc1cc(Nc2ccc(C#N)c(C(F)(F)F)c2)n2ncnc2n1`, the values for the IC50 in data set [1] and in data set [2] were 11 µM and 4.9 µM, respectively. In data set [3], this compound showed an EC50 of 8.8 µM. In data set [5], this compound gave a t1/2 of 4.67 h. Besides, the CL in data set [6] was found to be 6.2 µL/min/mg.
With `Cc1cc(Nc2ccc(Br)cc2)n2ncnc2n1`, the results for the 50% inhibitory concentration (IC50) in data set [1], in data set [4] and in data set [2] were 1.3 µM, greater than 100 µM and 0.78 µM, respectively. Moreover, in data set [3], the concentration giving a half-maximal response (EC50) is 4.2 µM.
With `Cc1cc(Nc2ccc(F)c(F)c2)n2ncnc2n1`, the IC50 in data set [1] was 10 µM; in data set [2], 8 µM. In data set [3], the half-maximal effective concentration (EC50) was greater than 50 µM.
On to `Cc1cc(Nc2ccc(F)c(C)c2)n2ncnc2n1`, for which the IC50 in data set [1] came out at 21 µM; in data set [2] it was 4.6 µM. This compound returned an EC50 in data set [3] of 8.7 µM.
Consider `Cc1cc(Nc2c(F)c(F)cc(F)c2F)n2ncnc2n1`, for which the half-maximal inhibitory concentration (IC50) in data set [1] and in data set [2] was greater than 100 µM each time. In addition, in data set [3], the EC50 is greater than 50 µM.
On to `Cc1cc(Nc2ccc(-c3ccccc3)cc2)n2ncnc2n1`, for which the EC50 in data set [3] is greater than 50 µM. In data set [2], this compound registered a 50% inhibitory concentration (IC50) of 5.3 µM.
Regarding `Cc1cc(Nc2ccc(Cl)cc2)n2ncnc2n1`, the IC50 in data set [1] is 5.7 µM; in data set [4], greater than 100 µM; in data set [2] it was 1.6 µM. Also, the response in data set [3] was half-maximal at 12 µM (EC50).
As for `Cc1cc(Nc2ccc(OC(F)(F)F)cc2)n2ncnc2n1`, the half-inhibitory concentration (IC50) is 4 µM in data set [1], greater than 100 µM in data set [4] and 1.2 µM in data set [2].
As for `Cc1cc(Nc2ccc(OC(F)F)cc2)n2ncnc2n1`, the IC50 in data set [1] was 25 µM; in data set [2], 2.8 µM. In addition, the concentration giving a half-maximal response (EC50) in data set [3] is 8.2 µM.
As for `Cc1cc(Nc2ccccc2C)n2ncnc2n1`, the IC50 in data set [1] and in data set [2] was greater than 100 µM each time. In addition, the EC50 in data set [3] was greater than 50 µM.
On to `Cc1cc(Nc2cccc(C(F)(F)F)c2)n2ncnc2n1`, for which the IC50 was 55 µM in data set [1] and 14 µM in data set [2]. In data set [3], this compound came in with an EC50 of 19 µM. This compound also gave a t1/2 in data set [5] of 1 h. Besides, in data set [6], the CL came out at 29 µL/min/mg.
Consider `Cc1cc(Nc2ccc(C)c(F)c2)n2ncnc2n1`, for which the IC50 was 3.2 µM in data set [1], greater than 100 µM in data set [4] and 0.86 µM in data set [2]. Further, in data set [3], the EC50 turned out to be 3.6 µM. The t1/2 in data set [5] worked out at 0.6 h. In data set [6], this compound had a CL of 49 µL/min/mg.
`Cc1cc(Nc2cc(F)cc(F)c2)n2ncnc2n1`: the values for the IC50 in data set [1] and in data set [2] were 21 µM and 9.4 µM, respectively.
For the compound `Cc1cc(Nc2cc(C(F)(F)F)cc(C(F)(F)F)c2)n2ncnc2n1`, the IC50 in data set [1] and in data set [2] was greater than 100 µM in each case. This compound returned an EC50 in data set [3] greater than 5 µM.
